In ChEMBL document CHEMBL1147076, “Antitumor activity of MLN8054, an orally active small-molecule inhibitor of Aurora A kinase” (Proc Natl Acad Sci U S A, 2007):

What was measured:
[1] = biological target: Ephrin type-A receptor 7 (Homo sapiens) (UniProt Q15375); experiment: Activity of human EphA7 kinase at 1 uM
Method in brief: (§1)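 Single-point kinase profiling: each kinase in a 226-kinase panel tested with compound at 1 μM and ATP at 10 μM in every assay, run by an external screening service.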

[2] = biological target: Ephrin type-B receptor 2 (Homo sapiens) (UniProt P29323); experiment: Activity of human EphB2 kinase at 1 uM; method in brief: as §1
[3] = biological target: Inhibitor of nuclear factor kappa-B kinase subunit alpha (Homo sapiens) (UniProt O15111); experiment: Activity of human IKKalpha kinase at 1 uM; method in brief: as §1
Chain of Inhibitor of nuclear factor kappa-B kinase subunit alpha (Homo sapiens) (O15111 whole entry): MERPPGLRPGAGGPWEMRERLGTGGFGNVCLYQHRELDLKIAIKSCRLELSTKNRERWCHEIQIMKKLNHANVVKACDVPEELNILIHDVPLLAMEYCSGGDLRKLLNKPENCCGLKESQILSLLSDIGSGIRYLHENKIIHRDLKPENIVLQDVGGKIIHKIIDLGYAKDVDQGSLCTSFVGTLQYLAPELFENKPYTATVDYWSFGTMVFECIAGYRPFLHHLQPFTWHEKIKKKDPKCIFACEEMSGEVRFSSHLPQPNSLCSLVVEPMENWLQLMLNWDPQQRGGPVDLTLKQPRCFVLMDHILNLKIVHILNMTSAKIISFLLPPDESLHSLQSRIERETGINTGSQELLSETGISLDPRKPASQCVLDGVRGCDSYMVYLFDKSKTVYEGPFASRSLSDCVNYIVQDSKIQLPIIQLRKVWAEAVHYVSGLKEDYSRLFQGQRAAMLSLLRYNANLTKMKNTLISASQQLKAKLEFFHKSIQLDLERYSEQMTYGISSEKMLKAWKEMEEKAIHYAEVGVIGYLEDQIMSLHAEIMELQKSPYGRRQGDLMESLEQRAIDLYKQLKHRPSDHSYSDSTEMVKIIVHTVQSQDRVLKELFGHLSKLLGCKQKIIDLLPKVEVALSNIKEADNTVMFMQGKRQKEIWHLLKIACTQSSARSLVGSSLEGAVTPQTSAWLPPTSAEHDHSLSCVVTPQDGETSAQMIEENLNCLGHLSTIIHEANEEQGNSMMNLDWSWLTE

[4] = biological target: Tyrosine-protein kinase JAK2 (Homo sapiens) (UniProt O60674); experiment: Activity of human JAK2 kinase at 1 uM
[5] = biological target: Mitogen-activated protein kinase 8 (Homo sapiens) (UniProt P45983); experiment: Activity of human JNK1-alpha-1 kinase at 1 uM; method in brief: as §1
[6] = biological target: LIM domain kinase 1 (Homo sapiens) (UniProt P53667); experiment: Activity of human LIMK1 kinase at 1 uM
[7] = biological target: Dual specificity mitogen-activated protein kinase kinase 1 (Homo sapiens) (UniProt Q02750); experiment: Activity of human MEK1 kinase at 1 uM
[8] = biological target: Myosin light chain kinase, smooth muscle (Homo sapiens) (UniProt Q15746); experiment: Activity of human MLCK kinase at 1 uM
[9] = biological target: Serine/threonine-protein kinase 3 (Homo sapiens) (UniProt Q13188); experiment: Activity of human MST2 kinase at 1 uM
Chain of Serine/threonine-protein kinase 3 (Homo sapiens) (Q13188 whole entry): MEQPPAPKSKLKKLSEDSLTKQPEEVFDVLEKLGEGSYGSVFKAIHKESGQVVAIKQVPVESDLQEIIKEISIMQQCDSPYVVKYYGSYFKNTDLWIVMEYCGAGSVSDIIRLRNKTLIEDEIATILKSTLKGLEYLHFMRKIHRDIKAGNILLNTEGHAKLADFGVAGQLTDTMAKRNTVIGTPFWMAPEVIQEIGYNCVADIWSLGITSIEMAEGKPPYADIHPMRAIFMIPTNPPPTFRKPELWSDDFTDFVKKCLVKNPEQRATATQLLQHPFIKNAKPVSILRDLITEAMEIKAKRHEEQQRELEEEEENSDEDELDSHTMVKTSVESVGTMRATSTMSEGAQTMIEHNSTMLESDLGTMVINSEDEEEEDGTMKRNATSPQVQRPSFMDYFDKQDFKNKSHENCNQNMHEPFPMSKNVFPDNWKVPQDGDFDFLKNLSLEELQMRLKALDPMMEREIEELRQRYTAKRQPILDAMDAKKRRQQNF

[10] = biological target: Serine/threonine-protein kinase Nek6 (Homo sapiens) (UniProt Q9HC98); experiment: Activity of human NEK6 kinase at 1 uM
Method in brief: (§2)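 Single-point screen in a 226-kinase panel run by an outside service. Test compound at 1 μM with ATP at 10 μM in every assay. Other assay conditions are not given.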

[11] = biological target: Serine/threonine-protein kinase PAK 2 (Homo sapiens) (UniProt Q13177); experiment: Activity of human PAK2 kinase at 1 uM; method in brief: as §2
[12] = biological target: cGMP-dependent protein kinase 1 (Homo sapiens) (UniProt Q13976); experiment: Activity of human PKG1-beta kinase at 1 uM; method in brief: as §1
[13] = biological target: Serine/threonine-protein kinase N2 (Homo sapiens) (UniProt Q16513); experiment: Activity of human PRK2 kinase at 1 uM; method in brief: as §2
[14] = biological target: Rho-associated protein kinase 2 (Rattus norvegicus) (UniProt Q62868); experiment: Activity of rat ROCK2 kinase at 1 uM; method in brief: as §2
Chain of Rho-associated protein kinase 2 (Rattus norvegicus) (Q62868 whole entry, looked up): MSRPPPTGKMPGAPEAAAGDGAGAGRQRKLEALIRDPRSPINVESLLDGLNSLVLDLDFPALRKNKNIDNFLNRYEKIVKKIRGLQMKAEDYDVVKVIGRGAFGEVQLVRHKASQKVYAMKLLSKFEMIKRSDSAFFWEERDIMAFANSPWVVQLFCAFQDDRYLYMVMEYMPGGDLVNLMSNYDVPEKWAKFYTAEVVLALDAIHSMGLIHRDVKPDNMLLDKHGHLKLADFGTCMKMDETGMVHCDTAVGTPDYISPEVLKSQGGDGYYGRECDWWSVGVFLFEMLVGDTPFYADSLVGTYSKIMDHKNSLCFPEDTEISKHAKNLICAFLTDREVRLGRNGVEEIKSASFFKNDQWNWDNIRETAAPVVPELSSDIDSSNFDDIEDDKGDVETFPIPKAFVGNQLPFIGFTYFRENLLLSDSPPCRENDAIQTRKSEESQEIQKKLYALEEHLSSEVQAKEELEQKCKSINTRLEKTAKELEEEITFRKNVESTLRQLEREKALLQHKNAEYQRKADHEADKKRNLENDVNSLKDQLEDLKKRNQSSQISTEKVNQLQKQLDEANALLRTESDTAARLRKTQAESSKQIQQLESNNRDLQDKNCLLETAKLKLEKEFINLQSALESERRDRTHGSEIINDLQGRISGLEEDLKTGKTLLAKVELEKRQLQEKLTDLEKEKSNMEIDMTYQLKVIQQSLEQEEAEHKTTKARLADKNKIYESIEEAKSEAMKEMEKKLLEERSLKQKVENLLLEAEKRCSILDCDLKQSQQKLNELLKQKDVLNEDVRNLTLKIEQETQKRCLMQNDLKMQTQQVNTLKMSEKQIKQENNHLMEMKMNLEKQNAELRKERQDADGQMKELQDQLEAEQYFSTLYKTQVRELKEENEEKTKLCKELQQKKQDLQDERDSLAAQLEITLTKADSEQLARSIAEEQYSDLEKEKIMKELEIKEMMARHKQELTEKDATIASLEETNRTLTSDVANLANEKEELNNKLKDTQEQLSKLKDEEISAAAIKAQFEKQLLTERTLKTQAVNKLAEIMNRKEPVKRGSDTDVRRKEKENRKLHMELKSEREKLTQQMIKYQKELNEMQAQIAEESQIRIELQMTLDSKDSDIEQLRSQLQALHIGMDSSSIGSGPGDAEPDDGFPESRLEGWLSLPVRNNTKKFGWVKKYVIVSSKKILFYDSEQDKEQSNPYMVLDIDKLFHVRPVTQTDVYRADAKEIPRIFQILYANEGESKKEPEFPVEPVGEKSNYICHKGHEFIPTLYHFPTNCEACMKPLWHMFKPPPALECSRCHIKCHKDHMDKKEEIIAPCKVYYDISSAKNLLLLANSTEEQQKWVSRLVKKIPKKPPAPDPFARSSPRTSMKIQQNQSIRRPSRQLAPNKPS

[15] = biological target: Macrophage-stimulating protein receptor (Homo sapiens) (UniProt Q04912); experiment: Activity of human Ron kinase at 1 uM; method in brief: as §2
[16] = biological target: Ribosomal protein S6 kinase alpha-3 (Homo sapiens) (UniProt P51812); experiment: Activity of human Rsk2 kinase at 1 uM; method in brief: as §2
[17] = biological target: Mitogen-activated protein kinase 13 (Homo sapiens) (UniProt O15264); experiment: Activity of human SAPK4 kinase at 1 uM; method in brief: as §2
Chain of Mitogen-activated protein kinase 13 (Homo sapiens) (O15264 whole entry): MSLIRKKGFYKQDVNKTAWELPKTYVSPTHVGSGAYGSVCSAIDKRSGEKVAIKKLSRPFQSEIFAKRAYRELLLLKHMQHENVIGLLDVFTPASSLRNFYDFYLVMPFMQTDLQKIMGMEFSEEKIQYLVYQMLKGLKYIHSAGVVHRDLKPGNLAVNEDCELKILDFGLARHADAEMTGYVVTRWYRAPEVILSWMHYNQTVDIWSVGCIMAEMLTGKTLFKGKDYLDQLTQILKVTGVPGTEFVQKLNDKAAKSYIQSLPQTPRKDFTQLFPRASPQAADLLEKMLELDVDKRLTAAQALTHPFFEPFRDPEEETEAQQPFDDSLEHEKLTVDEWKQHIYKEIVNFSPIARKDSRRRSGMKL

[18] = biological target: Serine/threonine-protein kinase Sgk2 (Homo sapiens) (UniProt Q9HBY8); experiment: Activity of human SGK2 kinase at 1 uM; method in brief: as §2
[19] = Plasma concentration in human HCT116 cells xenografted in mouse at 30 mg/kg, po after 24 hrs; format: ADME, organism-based, HCT-116; set-up: dose 30 mg/kg, route oral
[20] = biological target: Tyrosine-protein kinase CSK (Homo sapiens) (UniProt P41240); experiment: Activity of human CSK kinase at 1 uM; method in brief: as §1
Chain of Tyrosine-protein kinase CSK (Homo sapiens) (P41240 2-450 limits assumed): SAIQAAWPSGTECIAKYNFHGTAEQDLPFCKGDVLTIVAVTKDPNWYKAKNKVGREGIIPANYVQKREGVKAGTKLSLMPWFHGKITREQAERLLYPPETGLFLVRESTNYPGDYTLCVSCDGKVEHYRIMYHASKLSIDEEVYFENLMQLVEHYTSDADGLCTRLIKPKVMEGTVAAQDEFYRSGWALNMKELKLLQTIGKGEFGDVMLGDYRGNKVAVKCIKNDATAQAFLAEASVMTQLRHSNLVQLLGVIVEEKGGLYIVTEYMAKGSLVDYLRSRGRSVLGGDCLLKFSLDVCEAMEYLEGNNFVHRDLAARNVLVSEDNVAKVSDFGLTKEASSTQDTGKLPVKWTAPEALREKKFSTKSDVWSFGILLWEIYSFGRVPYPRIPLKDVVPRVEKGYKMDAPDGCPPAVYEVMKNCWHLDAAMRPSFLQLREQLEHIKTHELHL

[21] = biological target: Death-associated protein kinase 2 (Homo sapiens) (UniProt Q9UIK4); experiment: Activity of human DAPK2 kinase at 1 uM; method in brief: as §1
Chain of Death-associated protein kinase 2 (Homo sapiens) (Q9UIK4 whole entry, looked up): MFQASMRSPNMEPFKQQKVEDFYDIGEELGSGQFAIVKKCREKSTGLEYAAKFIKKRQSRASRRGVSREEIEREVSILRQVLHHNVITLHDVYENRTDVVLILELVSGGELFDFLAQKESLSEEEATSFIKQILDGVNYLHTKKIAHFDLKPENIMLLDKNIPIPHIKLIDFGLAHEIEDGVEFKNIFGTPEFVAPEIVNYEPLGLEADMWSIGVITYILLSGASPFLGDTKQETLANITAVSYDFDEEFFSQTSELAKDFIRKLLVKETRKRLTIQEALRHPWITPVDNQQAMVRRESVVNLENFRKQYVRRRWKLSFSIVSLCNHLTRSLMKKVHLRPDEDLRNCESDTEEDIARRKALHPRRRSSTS

[22] = biological target: Ephrin type-A receptor 4 (Homo sapiens) (UniProt P54764); experiment: Activity of human EphA4 kinase at 1 uM
[23] = biological target: Tyrosine-protein kinase Yes (Homo sapiens) (UniProt P07947); experiment: Activity of human Yes kinase at 1 uM
Chain of Tyrosine-protein kinase Yes (Homo sapiens) (P07947 2-543 limits assumed): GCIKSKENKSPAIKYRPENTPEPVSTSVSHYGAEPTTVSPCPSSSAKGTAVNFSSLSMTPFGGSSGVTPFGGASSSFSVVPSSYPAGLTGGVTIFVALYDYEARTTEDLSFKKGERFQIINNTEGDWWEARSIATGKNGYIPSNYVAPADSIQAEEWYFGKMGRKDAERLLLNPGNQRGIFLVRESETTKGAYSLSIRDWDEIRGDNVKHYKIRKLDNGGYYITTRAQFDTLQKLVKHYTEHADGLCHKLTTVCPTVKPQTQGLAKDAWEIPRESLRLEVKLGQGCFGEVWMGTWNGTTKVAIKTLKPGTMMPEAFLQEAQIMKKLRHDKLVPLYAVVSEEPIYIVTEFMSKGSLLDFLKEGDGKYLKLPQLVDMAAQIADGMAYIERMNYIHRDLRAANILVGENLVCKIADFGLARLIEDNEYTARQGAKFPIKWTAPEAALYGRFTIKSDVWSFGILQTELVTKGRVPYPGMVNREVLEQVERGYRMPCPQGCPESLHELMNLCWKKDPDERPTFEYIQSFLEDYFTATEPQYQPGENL
Method in brief: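 Single-concentration screen across a 226-kinase panel run by an outside provider; test compound at 1 μM with 10 μM ATP in every assay. Other conditions not detailed.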

[24] = Inhibition of CAMK2 by radioactive flashplate assay
Mus musculus [25] = experiment: Toxicity in human PC3 cells xenografted into athymic nude NCR nu/nu mouse assessed as decrease in body weight at 30 mg/kg, BID after 21 days; format: organism-based, PC-3; set-up: dose 30 mg/kg; scale not given: the % may be the effect or the level left; conditions: in vivo, 504 h
Method in brief: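 Male athymic nude NCR nu/nu mice were given PC-3 cells (2 × 10^6) s.c. in the right flank. Drug in 10% hydroxypropyl-β-cyclodextrin/5% sodium bicarbonate was given orally twice daily for 21 days. Average loss of initial body weight was recorded on day 21 of treatment.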

[26] = biological target: ALK tyrosine kinase receptor (Homo sapiens) (UniProt Q9UM73); experiment: Activity of human ALK kinase at 1 uM
[27] = biological target: Activin receptor type-1B (Homo sapiens) (UniProt P36896); experiment: Activity of human ALK4 kinase at 1 uM
[28] = biological target: Mitogen-activated protein kinase kinase kinase 5 (Homo sapiens) (UniProt Q99683); experiment: Activity of human ASK1 kinase at 1 uM
[29] = biological target: Tyrosine-protein kinase receptor UFO (Homo sapiens) (UniProt P30530); experiment: Activity of human Axl kinase at 1 uM; method in brief: as §1
[30] = biological target: Protein-tyrosine kinase 6 (Homo sapiens) (UniProt Q13882); experiment: Activity of human BRK kinase at 1 uM
[31] = biological target: Calcium/calmodulin-dependent protein kinase type IV (Homo sapiens) (UniProt Q16566); experiment: Activity of human CaMK4 kinase at 1 uM
[32] = biological target: Casein kinase I homolog 1 (Saccharomyces cerevisiae S288c) (UniProt P23291); experiment: Activity of Saccharomyces cerevisiae CK1 kinase at 1 uM
Chain of Casein kinase I homolog 1 (Saccharomyces cerevisiae S288c) (P23291 whole entry): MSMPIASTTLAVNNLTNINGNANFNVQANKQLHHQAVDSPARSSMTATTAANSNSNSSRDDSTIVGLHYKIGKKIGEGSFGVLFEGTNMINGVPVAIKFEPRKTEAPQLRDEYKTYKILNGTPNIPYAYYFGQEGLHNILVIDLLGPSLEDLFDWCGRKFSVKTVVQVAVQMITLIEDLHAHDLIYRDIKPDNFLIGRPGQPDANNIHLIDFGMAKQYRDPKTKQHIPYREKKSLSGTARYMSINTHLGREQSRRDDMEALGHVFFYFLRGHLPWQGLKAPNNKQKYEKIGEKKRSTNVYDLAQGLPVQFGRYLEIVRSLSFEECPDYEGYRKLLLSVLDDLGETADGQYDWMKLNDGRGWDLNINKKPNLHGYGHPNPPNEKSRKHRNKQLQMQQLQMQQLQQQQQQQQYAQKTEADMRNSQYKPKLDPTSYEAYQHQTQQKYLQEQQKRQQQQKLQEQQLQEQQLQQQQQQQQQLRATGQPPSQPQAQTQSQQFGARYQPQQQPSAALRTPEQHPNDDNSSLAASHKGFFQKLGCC

Homo sapiens = organism: Homo sapiens; experiment: Activity of human CK2 kinase at 1 uM
DLD-1 = experiment: Antiproliferative activity against human DLD1 cells after 96 hrs by BrdU cell proliferation ELISA; format: functional, cell-based; conditions: DLD-1, 96 h
Method in brief: (§3)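 BrdU incorporation proliferation assay on cultured human tumor lines; IC50 values derived from growth inhibition.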

MDA-MB-231 = experiment: Antiproliferative activity against human MDAMB231 cells after 96 hrs by BrdU cell proliferation ELISA; format: functional, cell-based; conditions: MDA-MB-231, 96 h; method in brief: as §3
Mus musculus [33] = experiment: Toxicity in human HCT116 cells xenografted into athymic nude NCR nu/nu mouse assessed as decrease in body weight at 30 mg/kg, QD after 21 days; format: organism-based, HCT-116; set-up: dose 30 mg/kg; scale not given: the % may be the effect or the level left; conditions: in vivo, 504 h
Method in brief: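 Female athymic nude NCR nu/nu mice were given HCT-116 cells (1 × 10^6) s.c. in the right flank. Drug in 10% hydroxypropyl-β-cyclodextrin/5% sodium bicarbonate was given orally (QD or BID) for 21 days. Body weight loss was recorded at the end of treatment, and neutrophil counts were also followed for the BID regimen.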

[34] = biological target: Tyrosine-protein kinase Yes (Homo sapiens) (UniProt P07947); experiment: Inhibition of Yes kinase at 1 uM
Method in brief: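 Single-point screen within a 226-kinase panel, with compound at 1 μM and ATP at 10 μM in all assays.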

PC-3 = experiment: Cell cycle arrest in human PC3 cells by accumulation at G1 phase at 4 uM after 24 hrs by flow cytometry relative to control; format: functional
Method in brief: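 DNA content profiles by flow cytometry of PC-3 prostate tumor cells exposed to drug diluted in DMSO for 24 or 48 h. Phase distribution was compared with DMSO-treated control cells.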

Activity [1]: 67%
Activity [2]: 69%
Activity [3]: 114%
Activity [4]: 92%
Activity [5]: 122%
Activity [6]: 110%
Activity [7]: 110%
Activity [8]: 95%
Activity [9]: 100%
Activity [10]: 92%
Activity [11]: 100%
Activity [12]: 109%
Activity [13]: 90%
Activity [14]: 92%
Activity [15]: 94%
Activity [16]: 76%
Activity [17]: 87%
Activity [18]: 100%
concentration at 24 h [19]: 400 nM
Activity [20]: 105%
Activity [22]: 90%
Activity [23]: 20%
IC50 [24]: > 100000 nM
Activity [26]: 95%
Activity [27]: 115%
Activity [28]: 120%
Activity [29]: 41%
Activity [30]: 104%
Activity [31]: 104%
Activity [32]: 115%
Activity (Homo sapiens): 108%
IC50 (DLD-1): 1430 nM
IC50 (MDA-MB-231): 740 nM
inhibition [34]: 80%
SMILES: O=C(O)c1ccc(Nc2ncc3c(n2)-c2ccc(Cl)cc2C(c2c(F)cccc2F)=NC3)cc1 [MLN-8054]
Activity [21]: 103%
Activity (Mus musculus [25]): 5.4%
Activity (Mus musculus [33]): < 2%
Activity (PC-3): 23%
